# Screening data from PubChem BioAssay.
# SENP7 block = SENP7 protease inhibitors, primary screen, biochemical, luminescence, uHTS; 330,000 tested, 1.5% active; Sentrin-specific protease 7 (Homo sapiens), Q9BQF6; recombinant SENP7, Z-RLRGG-aminoluciferin luminescence, 40 min; inhibition, % at 5 µM;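 active = inhibition above about 50% at the single test dose, limit read from the data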;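 also: plate controls were DMSO with enzyme for no effect and no enzyme buffer wells for full effect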
# SENP6 inh = SENP6 protease inhibitors, primary screen, biochemical, luminescence, uHTS. inhibition, % at 10 µM. Recombinant SENP6 catalytic domain, aminoluciferin luminescence. Sentrin-specific protease 6 (Homo sapiens), Q9GZR1. 330,000 tested, 1.8% active;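 active = inhibition above about 50% at the single tested dose, limit read from the data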;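 also: plate controls were DMSO wells with enzyme for no effect and DMSO wells lacking enzyme for full effect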
# UBC13 inh = UBC13 polyubiquitin chain formation inhibitors, primary screen, biochemical, TR-FRET, uHTS; Ubiquitin-conjugating enzyme E2 N (Homo sapiens), P61088; inhibition, % at 20 µM; 330,000 tested, 0.47% active; AID 485273, 2010; in the data active = inhibition above about 45%, passing the limit was not always enough
# SENP8 block-1 = human SENP8 protease inhibitors, primary screen, biochemical, fluorescence, Nedd8 protein substrate, uHTS. Sentrin-specific protease 8 (Homo sapiens), Q96LD8. recombinant SENP8. inhibition, % at 20 µM. 360,000 tested, 0.64% active; in the data active = inhibition mostly above about 40%, no sharp cut-off; inactive = mostly below about 27%
# Target sequence (Q96LD8 whole entry, looked up): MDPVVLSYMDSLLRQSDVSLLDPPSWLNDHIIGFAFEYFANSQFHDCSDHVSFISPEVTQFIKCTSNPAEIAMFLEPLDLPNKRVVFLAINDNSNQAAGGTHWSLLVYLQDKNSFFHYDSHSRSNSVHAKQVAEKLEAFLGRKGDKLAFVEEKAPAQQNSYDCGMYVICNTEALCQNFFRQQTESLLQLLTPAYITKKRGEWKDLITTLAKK
# SENP8 block-2 = SENP8 protease inhibitors, primary screen, biochemical, luminescence; Sentrin-specific protease 8 (Homo sapiens), Q96LD8; purified SENP8, Z-RLRGG-aminoluciferin cleavage; inhibition, % at 10 µM; 330,000 tested, 1.2% active; AID 2540, 2010; in the data active = inhibition above about 50%
# Apaf1 inhib = inhibitors of human Apaf-1 apoptosome, primary screen, biochemical, DEVD-Rh110 fluorescence, uHTS; Apoptotic protease-activating factor 1 (Homo sapiens), O14727; reconstituted apoptosome caspase-3 activity; inhibition, % at 20 µM; 330,000 tested, 0.71% active; AID 489030, 2010; active = inhibition of at least 40% at 20 µM;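 also: plate controls were DMSO wells for no effect and DEVD-CHO caspase inhibitor wells for full effect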
#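 Material: reconstituted apoptosome with Apaf-1, cytochrome c, caspase-9, procaspase-3, dATP. Technique: Rh110 fluorescence intensity. Buffer or medium: pH 7.5 Hepes buffer with CHAPS, BSA, DTT. Times: 30 min plus 50 min, RT.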
# SENP8 conf = SENP8 protease inhibitors, retest, confirmation, biochemical, luminescence, single concentration | inhibition, % at 12.5 µM | shares compounds with SENP7 block | 6,200 tested, 40% active | Recombinant SENP8, Z-RLRGG-aminoluciferin luminescence, 60 min;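 active = mean inhibition across replicates above about 50%, limit read from the data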
# SENP6 confirm = SENP6 protease inhibitors, confirmation, biochemical, luminescence, single concentration; shares compounds with SENP7 block; recombinant SENP6, Z-RLRGG-aminoluciferin luminescence; inhibition, % at 12.5 µM; 6,200 tested, 58% active; AID 488915, 2010
# SENP7 conf = SENP7 protease inhibitors, retest, confirmation, biochemical, luminescence, single concentration; shares compounds with SENP7 block; recombinant SENP7, Z-RLRGG-aminoluciferin luminescence, 40 min; inhibition, % at 12.5 µM; 6,200 tested, 69% active; AID 488917, 2010
# Casp3 SENP sel = caspase-3 protease inhibitors, confirmation, selectivity assay for SENP inhibitor project, biochemical, single concentration. shares compounds with SENP7 block. purified caspase-3, Z-DEVD-aminoluciferin luminescence, 60 min. inhibition, % at 12.5 µM. 6,200 tested, 60% active. AID 488918, 2010;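 active = mean inhibition above about 50%, limit read from the data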;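 also: plate controls were enzyme with DMSO for no effect and wells without caspase-3 for full effect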
# Target sequence (P42574 28-227 limits assumed): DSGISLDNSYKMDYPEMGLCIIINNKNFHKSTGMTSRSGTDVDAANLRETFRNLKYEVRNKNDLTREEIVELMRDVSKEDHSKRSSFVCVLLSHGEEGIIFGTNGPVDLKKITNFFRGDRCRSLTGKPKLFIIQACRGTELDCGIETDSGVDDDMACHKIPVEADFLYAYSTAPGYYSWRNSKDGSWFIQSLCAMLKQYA
# SENP luc ctr = interferes with luciferase luminescence in SENP counter-screen; 6,200 tested, 39% active; Pre-incubated SENP8/Z-RLRGG-aminoluciferin, luciferase luminescence interference; AID 488919; shares compounds with SENP7 block; inhibition, % at 12.5 µM;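 active = mean inhibition above about 50% when retested at one dose, limit read from the data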;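 also: plate controls were DMSO wells with completed reaction for no effect and substrate without enzyme for full effect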
# An asterisk follows results filed as active; x = no result given. A selection: hits, their analogues and other compounds. The true share with any hit is near 3%.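 The calls were made as follows, unless noted: active = mean inhibition above about 50% in the one-dose retest (limit read from the data); inactive = the rest.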
SMILES,SENP7 block,SENP6 inh,UBC13 inh,SENP8 block-1,SENP8 block-2,Apaf1 inhib,SENP8 conf,SENP6 confirm,SENP7 conf,Casp3 SENP sel,SENP luc ctr
CCOC(=O)C(Oc1ccc(=O)n(-c2ccccc2)n1)C(C)=O (centres undefined),84*,-22,-8,10,-5,-18,7,10,7,4,2
O=C(/C=C/Nc1ccc(Br)cc1F)c1ccccc1,100*,94*,-10,-27,94*,10,-27,15,36,65*,9
Cc1ccc(OCC(=O)Nc2cccc(C)n2)c(C)c1,65*,74*,1,0,45,12,30,67*,90*,69*,22
O=C(c1ccccc1)C1CCN(C(=O)c2cccs2)CC1,-3,0,-8,15,0,0,x,x,x,x,x
CCN(c1ccc(NC(=O)COC(=O)c2cc3ccccc3oc2=O)cc1)C(C)C,11,9,0,14,4,10,x,x,x,x,x
Cc1cc(NC2CCCC2)n2ncc(-c3ccccc3)c2n1,83*,77*,5,-314,71*,19,80*,84*,93*,62*,32
CCCCOc1ccc(/C=c2\sc3ncnn3c2=O)cc1,2,-12,3,4,-9,8,x,x,x,x,x
O=C(O)C[C@]1(C(=O)Nc2ccc(F)cc2)CC(/C=C/c2ccccc2)=NO1,-3,-20,-1,13,-2,-4,x,x,x,x,x
O=c1[nH]c(N/N=C\c2ccc3c(c2)OCO3)nc2ccccc12,48,56*,-20,-387,15,-4,28,44,41,60*,4
O=C(O)c1ccccc1C1c2ccccc2Oc2ccccc21,x,x,x,2,x,x,x,x,x,x,x
CCN(CC(=O)Nc1c(F)cccc1F)C(=O)COc1ccc2c(C)cc(=O)oc2c1,5,-6,0,-359,3,-8,x,x,x,x,x
CC(=O)c1cccc(NC(=O)c2cc(-c3cccs3)on2)c1,-3,-13,-2,12,-9,1,x,x,x,x,x
COc1cc(OC)cc(C(=O)Nc2ccc(NC(=O)c3ccco3)c(C)c2)c1,96*,98*,-4,3,94*,10,4,95*,101*,96*,86*
O=C(CNc1ccc2ccccc2c1)N/N=C/c1ccc([N+](=O)[O-])o1,12,54*,-12,-173,7,11,-14,16,-2,-6,-9
O=c1oc(Nc2ccccc2Cl)nc2ccccc12,x,x,x,-97,x,x,x,x,x,x,x
CCOc1ccccc1NC(=O)COC(=O)CCOc1cc(C)ccc1C,5,2,2,15,11,18,x,x,x,x,x
COc1cc(/C=N/O)ccc1OCc1ccc(Cl)cc1,59*,75*,8,x,43,-9,64*,64*,86*,42,68*
